# Assays:
# Aspergillus fumigatus = test: In vitro antifungal activity against Aspergillus fumigatus ATCC 28212; format: functional
# Method in brief: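 Agar-well MIC with Antibiotic Medium 3 + 2% agar containing compound at 70 to 0.2 µg/mL, using four- or six-point dilutions. Mold was grown about 1 week on Potato Flake Agar at 26 °C, swabbed into sterile water, counted by hemacytometer and adjusted to 1 × 10^4 cells/mL. MIC was the lowest dilution without visible growth.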
# Candida albicans [1] = test: In vitro antifungal activity against Candida albicans ATCC 10259; format: functional
# Method in brief: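 Yeast was cultured overnight on Potato Flake Agar at 26 °C, swabbed into sterile water, counted by hemacytometer and diluted to 1 × 10^4 cells/mL. Wells (24-well) contained Antibiotic Medium 3 + 2% agar with compound at 70 to 0.2 µg/mL, in four- or six-point series. Each well got 0.05 mL and was held at 26 °C until control growth was visible. MIC was the lowest concentration with no visible growth.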
# Candida albicans [2] = test: In vitro antifungal activity against Candida stellatoidea ATCC 36232; format: functional
# Method in brief: (§1)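 Solid agar MIC in 24-well plates. Compound was diluted 10-fold into Antibiotic Medium 3 + 2% agar at 70 to 0.2 µg/mL, using four- or six-point schemes, with a ketoconazole control. The organism was grown on Potato Flake Agar at 26 °C, counted by hemacytometer and diluted to 1 × 10^4 cells/mL. Wells received 0.05 mL and were incubated at 26 °C until control growth appeared. MIC was the lowest dilution with no visible growth.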
# Candida albicans [3] = test: Antifungal activity in rat vaginal candidasis, 2 day postinfection with Candida. albicans SOB FM-391; format: functional
# Method in brief: (§2)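 Ovariectomized female Sprague–Dawley rats (170–230 g), eight per group, kept in pseudoestrus with weekly sc estradiol valerate (0.5 mg). Intravaginal challenge on day 4 with 1 × 10^7 organisms in 0.1 mL RPMI+. Oral dosing at 20 mg/kg in 1% (carboxymethyl)cellulose, twice daily for 7 days from 24 h post-infection. Vaginal swabs in PBS were serially diluted and plated on SDA for 48 h at 24–26 °C. Read-out is log10 organisms/mL lavage fluid.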
# Candida albicans [4] = test: Antifungal activity in rat vaginal candidasis, 3 day postinfection with Candida. albicans SOB FM-391; format: functional; method in brief: as §2
# Candida albicans [5] = test: Antifungal activity in rat vaginal candidasis, 4 day postinfection with Candida. albicans SOB FM-391; format: functional; method in brief: as §2
# Candida albicans [6] = test: Antifungal activity in rat vaginal candidasis, 7 day postinfection with Candida. albicans SOB FM-391; format: functional; method in brief: as §2
# Candida albicans [7] = test: Antifungal activity in rat vaginal candidasis, 8 day postinfection with Candida. albicans SOB FM-391; format: functional; method in brief: as §2
# Epidermophyton floccosum = test: In vitro antifungal activity against Epidermophyton floccosum ATCC E-18397; format: functional; method in brief: as §1
# Microsporum canis = test: In vitro antifungal activity against Microsporum canis ATCC 44459; format: functional; method in brief: as §1
# Microsporum audouinii = test: In vitro antifungal activity against Microsporum audouinii ATCC 9079; format: functional; method in brief: as §1
# Trichophyton benhamiae = test: (§3) In vitro antifungal activity against Trichophyton mentagrophytes ATCC 9533; format: functional, Arthroderma benhamiae; method in brief: as §1
# Trichophyton rubrum = test: In vitro antifungal activity against Trichophyton rubrum ATCC 18762; format: functional
# Method in brief: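 Dermatophyte was grown about 2 weeks on Potato Flake Agar at 26 °C, washed off the plate with sterile water and diluted to 1 × 10^4 cells/mL by hemacytometer count. Agar wells (Antibiotic Medium 3 + 2% agar, compound 70 to 0.2 µg/mL, four- or six-point) were inoculated with 0.05 mL and incubated at 26 °C until controls grew. MIC was the lowest dilution showing no visible growth.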
# [8] = system: Trichophyton schoenleinii; test: In vitro antifungal activity against Trichophyton schoenleinii ATCC 22775; format: functional; method in brief: as §1
# Trichophyton tonsurans [9] = test: (§4) In vitro antifungal activity against Trichophyton tonsurans ATCC 9085; format: functional; method in brief: as §1
# Candida albicans [10] = test: Antifungal activity in rat vaginal candidasis, 1 day postinfection with Candida. albicans SOB FM-391; format: functional; method in brief: as §2
# [11] = as §3; format: functional, Arthroderma benhamiae; conditions: Trichophyton benhamiae; method in brief: as §1
# Trichophyton tonsurans [12] = test: as §4; format: functional; remark: listed apart in the source
# Method in brief: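 Solid agar MIC in 24-well plates. Compound was diluted 10-fold into Antibiotic Medium 3 + 2% agar, using either a […] or a 70/20/7/2/0.7/0.2 µg/mL scheme. Cells counted by hemacytometer were diluted to 1 × 10^4 cells/mL, and 0.05 mL was inoculated. Plates were incubated at 26 °C until compound-free controls grew. MIC is the lowest dilution with no visible growth.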
# Trichophyton tonsurans [13] = test: In vitro antifungal activity against Trichophyton tonsurans ATCC 9085
# [14] = system: Trichophyton schoenleinii; test: In vitro antifungal activity against Trichophyton schoenleinii ATCC 22775
MIC (Aspergillus fumigatus) [µg/mL],MIC (Candida albicans [1]) [µg/mL],MIC (Candida albicans [2]) [µg/mL],MIC (Epidermophyton floccosum) [µg/mL],MIC (Microsporum canis) [µg/mL],MIC (Microsporum audouinii) [µg/mL],MIC (Trichophyton benhamiae) [µg/mL],MIC (Trichophyton rubrum) [µg/mL],MIC [8] [µg/mL],MIC (Trichophyton tonsurans [9]) [µg/mL],MIC [11] [µg/mL],MIC (Trichophyton tonsurans [13]) [µg/mL],MIC [14] [µg/mL],SMILES,Log (Candida albicans [3]),Log (Candida albicans [4]),Log (Candida albicans [5]),Log (Candida albicans [6]),Log (Candida albicans [7]),Log (Candida albicans [10]),MIC (Trichophyton tonsurans [12]) [µg/mL]
7,7,2,< 0.2,2,2,< 0.2,0.7,0.7,< 0.2,,,,CN1O[C@H](c2ccc(Cl)cc2)C[C@@]1(Cn1ccnc1)c1ccc(Cl)cc1,4,3.6,3.4,3.3,1.8,4.7,
20,70,,,,,,2,,,,,,CN1O[C@H](c2ccccc2)C[C@@]1(Cn1ccnc1)c1ccc(F)cc1,,,,,,,
> 70,20,,,,,,0.7,,,,,,Fc1ccc([C@]2(Cn3ccnc3)C[C@@H](c3ccccc3)ON2Cc2ccccc2)cc1,,,,,,,
70,20,0.7,2,7,20,,2,2,,2,,,Cc1ccc([C@H]2C[C@@](Cn3ccnc3)(c3ccc(Cl)cc3)N(C)O2)cc1,,,,,,,2
70,20,7,0.7,2,7,< 0.2,0.7,,,,0.7,2,CN1O[C@H](c2ccccc2)C[C@@]1(Cn1ccnc1)c1ccc(Cl)cc1,,,,,,,
2,7,7,0.7,2,20,7,0.7,7,0.7,,,,CN1O[C@H](c2c(Cl)cccc2Cl)C[C@@]1(Cn1ccnc1)c1ccc(Cl)cc1,,,,,,,
> 70,70,20,7,20,70,20,20,70,20,,,,COc1ccc([C@@H]2C[C@@](Cn3ccnc3)(c3ccc(OC)cc3)N(C)O2)cc1,,,,,,,
70,7,0.7,0.7,7,7,0.7,2,2,0.7,,,,Cc1ccc([C@@H]2C[C@@](Cn3ccnc3)(c3ccc(Cl)cc3)N(C)O2)cc1,,,,,,,
7,7,7,0.7,2,20,7,0.7,7,0.7,,,,CN1O[C@@H](c2c(Cl)cccc2Cl)C[C@@]1(Cn1ccnc1)c1ccc(Cl)cc1,,,,,,,
70,70,7,7,7,20,0.7,2,7,0.7,,,,CN1O[C@H](c2ccccc2)C[C@@]1(Cn1ccnc1)c1ccccc1,,,,,,,
7,7,0.7,< 0.2,2,2,< 0.2,0.7,0.7,< 0.2,,,,CN1O[C@H](c2ccccc2Cl)C[C@@]1(Cn1ccnc1)c1ccc(Cl)cc1,,,,,,,

SMILES,MIC (Aspergillus fumigatus) [µg/mL],MIC (Candida albicans [1]) [µg/mL],MIC (Candida albicans [2]) [µg/mL],MIC (Epidermophyton floccosum) [µg/mL],MIC (Microsporum canis) [µg/mL],MIC (Microsporum audouinii) [µg/mL],MIC (Trichophyton benhamiae) [µg/mL],MIC (Trichophyton rubrum) [µg/mL],MIC [8] [µg/mL],MIC (Trichophyton tonsurans [9]) [µg/mL],MIC [11] [µg/mL],MIC (Trichophyton tonsurans [13]) [µg/mL],MIC [14] [µg/mL],Log (Candida albicans [3]),Log (Candida albicans [4]),Log (Candida albicans [5]),Log (Candida albicans [6]),Log (Candida albicans [7]),Log (Candida albicans [10]),MIC (Trichophyton tonsurans [12]) [µg/mL]
CC(=O)N1CCN(c2ccc(OCC3COC(Cn4ccnc4)(c4ccc(Cl)cc4Cl)O3)cc2)CC1 (stereo not drawn) [KETOCONAZOLE],7,20,20,< 0.2,2,7,2,0.7,0.7,,,,,1.5,0.3,0,0,0,5,< 0.2

# Reference: ChEMBL document CHEMBL1123988, “Studies on antifungal agents. 23. Novel substituted 3,5-diphenyl-3-(1H-imidazol-1-ylmethyl)- 2-alkylisoxazolidine derivatives” (1988)
